We go through twelve compounds from ChEMBL document CHEMBL1152476, “Synthesis and in vitro cytotoxicity of 9-anilinoacridines bearing N-mustard residue on both anilino and acridine rings” (Eur J Med Chem, 2009).

pIC50: −log10 of the molar value.

The nature of series [1]: Solubility in normal saline. In kind it is physicochemical. The following applies: buffer.
Series [2] can be described thus: Solubility in Tween 80. It is filed as physicochemical.
Series [3] relates to CCRF-CEM. The series can be described thus: Ratio of AHMA IC50 to compound IC50 against human CCRF-CEM cells. In kind it is functional. An outline of the steps: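 Ratio of AHMA IC50 to test compound IC50, both from the same 72 h CCRF-CEM XTT assay. Six or seven concentrations per drug were tested, and each IC50 came from a median–effect analysis of the dose–effect relationship.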

Series [4] is described as follows: Solubility in dimethyl sulfoxide. In kind it is physicochemical.
Series [5] concerns CCRF-CEM. The series can be described thus: Antitumor activity in human CCRF-CEM cells xenografted mouse at 2 mg/kg, iv qd for 3 days. In kind it is functional, organism-based. Details: dose 2 mg/kg. The method, boiled down:
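Mice received intravenous injection at 2 mg/kg, once daily ×3 (QD×3), in a DMSO/Tween 80/normal saline vehicle.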
For orientation: Xenograft models place foreign cells or tissue in a host animal.

Series [6] has as its system CCRF-CEM. The series can be described thus: Cytotoxicity against human CCRF-CEM cells after 72 hrs by XTT-tetrazolium assay. In kind it is functional, cell-based. An outline of the steps:
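CCRF-CEM human T-cell acute lymphocytic leukemia cells exposed for 72 h to six or seven concentrations per compound. Phenazine methosulfate–XTT was then added for 6 h at 37 °C, and absorbance was read at 450 and 630 nm. IC50 was derived from the dose–effect relationship by median–effect plot analysis.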
In general terms: Tetrazolium dyes change colour on reduction, which living cells bring about.

In general, pIC50 refers to the negative decadic logarithm of the IC50, by convention in mol/L. A higher pIC50 goes with a small IC50. Consider `ClCCN(CCCl)CCOc1cccc(Nc2c3ccccc3nc3c(OCCN(CCCl)CCCl)cccc23)c1`, for which the solubility entry in series [1], in series [2] and in series [4] was “Insoluble” throughout. For the same compound, the “Ratio IC50” value in series [3] amounted to 30. Also, the Activity entry in series [5] is “Toxic”. In addition, the pIC50 in series [6] was 7.77.

Consider `COc1cc(N)cc(Nc2c3ccccc3nc3c(OCCN(CCCl)CCCl)cccc23)c1`, for which the solubility entry in series [1], in series [2] and in series [4] was “Insoluble” each time. Besides, the “Ratio IC50” value in series [3] was determined as 30. The Activity result in series [5] was “Toxic”. This compound also gave a pIC50 in series [6] of 8.17.

Turning to `ClCCN(CCCl)CCCCOc1cccc(Nc2c3ccccc3nc3c(OCCN(CCCl)CCCl)cccc23)c1`, the solubility result in series [1], in series [2] and in series [4] was “Insoluble” in each case. For the same compound, in series [3], the “Ratio IC50” value came out at 30. Besides, the Activity result in series [5] is “Toxic”. In series [6], this compound showed a pIC50 of 8.22.

Turning to `ClCCN(CCCl)CCCCOc1cccc2c(Nc3ccc(OCCN(CCCl)CCCl)cc3)c3ccccc3nc12`, the solubility entry in series [1], in series [2] and in series [4] was “Insoluble” each time. Moreover, the “Ratio IC50” value in series [3] is given as 30. The Activity entry in series [5] is “Toxic”. Also, in series [6], the pIC50 was 8.89.

As to `ClCCN(CCCl)CCOc1ccc(Nc2c3ccccc3nc3c(OCCN(CCCl)CCCl)cccc23)cc1`, the solubility result in series [1], in series [2] and in series [4] was “Insoluble” throughout. Besides, the “Ratio IC50” value in series [3] was determined as 30. For the same compound, the Activity result in series [5] was “Toxic”. Also, the pIC50 in series [6] is 7.85.

Turning to `ClCCN(CCCl)CCOc1cccc(Nc2c3ccccc3nc3ccccc23)c1`, the solubility result in series [1], in series [2] and in series [4] was “Insoluble” in each case. Besides, in series [3], the “Ratio IC50” value is recorded as 30. Besides, the Activity result in series [5] was “Toxic”. In series [6], this compound had a negative logarithm of the IC50 (pIC50) of 7.07.

Consider `ClCCN(CCCl)CCCCOc1cccc(Nc2c3ccccc3nc3ccccc23)c1`, for which the solubility result in series [1], in series [2] and in series [4] was “Insoluble” each time. Besides, in series [3], the “Ratio IC50” value worked out at 30. Also, the Activity result in series [5] was “Toxic”. Besides, in series [6], the pIC50 is 6.41.

With `ClCCN(CCCl)CCCCOc1ccc(Nc2c3ccccc3nc3c(OCCN(CCCl)CCCl)cccc23)cc1`, the solubility entry in series [1], in series [2] and in series [4] was “Insoluble” in each case. The “Ratio IC50” value in series [3] is reported as 30. In series [5], the Activity entry was “Toxic”. The same compound showed a pIC50 in series [6] of 7.68.

Consider `COc1cc(N)cc(Nc2c3ccccc3nc3c(OCCCCN(CCCl)CCCl)cccc23)c1`, for which the solubility result in series [1], in series [2] and in series [4] was “Insoluble” throughout. Further, the “Ratio IC50” value in series [3] was 30. For the same compound, in series [5], the Activity entry was “Toxic”.

As for `ClCCN(CCCl)CCOc1ccc(Nc2c3ccccc3nc3ccccc23)cc1`, the solubility entry in series [1], in series [2] and in series [4] was “Insoluble” each time. The “Ratio IC50” value in series [3] was 30. Also, the Activity result in series [5] is “Toxic”.

Regarding `CC(=O)O[C@H]1C(=O)[C@@]2(C)[C@H]([C@H](OC(=O)c3ccccc3)[C@]3(O)C[C@H](OC(=O)[C@H](O)[C@@H](NC(=O)c4ccccc4)c4ccccc4)C(C)=C1C3(C)C)[C@]1(OC(C)=O)CO[C@@H]1C[C@@H]2O`, the Activity entry in series [5] is “Toxic”.

In the case of `ClCCN(CCCl)CCCCOc1ccc(Nc2c3ccccc3nc3ccccc23)cc1`, the solubility entry in series [1], in series [2] and in series [4] was “Insoluble” each time. For the same compound, the “Ratio IC50” value in series [3] is given as 30. Further, the Activity entry in series [5] is “Toxic”. The same compound showed a pIC50 in series [6] of 7.25.
